The results in this text go back to ChEMBL document CHEMBL4431333, “Synthesis, Antibacterial, and Anticancer Evaluation of Novel Spiramycin-Like Conjugates Containing C(5) Triazole Arm” (J Med Chem, 2016).

In brackets after ≈: the same amount, converted by molar mass. Activity calls are given as the source filed them. The rule behind the calls is not given here. Where only a bound is given, the exact number is not on record here.

By MIC is commonly meant the least concentration at which growth counts as inhibited. Higher therefore signals weaker potency. As a reminder, the solubility is how much of the substance goes into solution per volume. The IC50 is the concentration needed to halve the response being measured. Broadly, the logP is the decadic logarithm of the partition coefficient of the neutral form, usually between octanol and water. Lower therefore signals lower lipophilicity.

One series concerns Micrococcus luteus. As to the kind of experiment: Antibacterial activity against Micrococcus luteus ATCC 10240 after 18 hrs by serial microdilution method. Format: functional.
The subject of series [1] is Staphylococcus epidermidis. Kind of series: Antibacterial activity against Staphylococcus epidermidis ATCC 12228 after 18 hrs by serial microdilution method. Format: functional.
In series [2] the test system is Staphylococcus aureus. As to the kind of experiment: Antibacterial activity against methicillin-resistant Staphylococcus aureus isolate 2 after 18 hrs by serial microdilution method. Format: functional. In a few lines:
(§1)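 Clinical MRSA isolates, confirmed by cefoxitin 30 μg disc diffusion (EUCAST) and PCR for mecA. MIC by EUCAST broth microdilution in Mueller–Hinton II broth. Compounds dissolved in DMSO and diluted in broth, tested at 0.064–64 μg mL−1. Final inoculum approximately 5 × 10^5 CFU mL−1. Read after 18 h at 35 ± 2 °C.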
(In general: Broth dilution looks for growth in wells or tubes with falling amounts of substance.)

For a further series, the system named is Streptococcus pneumoniae. As to the kind of experiment: Antibacterial activity against Streptococcus pneumoniae ATCC 49619 after 18 hrs by serial microdilution method. Format: functional.
Series [3] deals with Staphylococcus epidermidis. Kind of series: Antibacterial activity against Staphylococcus epidermidis ATCC 49134 after 18 hrs by serial microdilution method. Format: functional.
Another series relates to Bacillus spizizenii. Kind of series: Antibacterial activity against Bacillus subtilis ATCC 6633 after 18 hrs by serial microdilution method. Format: functional.
In series [4] the test system is Staphylococcus aureus. As to the kind of experiment: Antibacterial activity against methicillin-resistant Staphylococcus aureus isolate 1 after 18 hrs by serial microdilution method. Format: functional. In a few lines: as §1
The nature of series [5]: Solubility of compound in water. Format: physicochemical.
The next series relates to MCF7. As to the kind of experiment: Cytotoxicity against human MCF7 cells assessed as reduction in cell survival after 72 hrs by sulforhodamine B assay. Format: functional, cell-based. A general note: In SRB staining, fixed cells bind dye roughly in proportion to their protein.
A short description of series [6]: (§2) Selectivity index, ratio of IC50 for HDF to IC50 for human HeLa cells.
The nature of series [7]: (§3) Selectivity index, ratio of IC50 for HDF to IC50 for human MCF7 cells.
Series [8] is described as follows: (§4) Selectivity index, ratio of IC50 for HDF to IC50 for human KB cells.
Series [9] can be described thus: (§5) Selectivity index, ratio of IC50 for HDF to IC50 for human HepG2 cells.
For a further series, the system named is HeLa. Kind of series: Cytotoxicity against human HeLa cells assessed as reduction in cell survival after 72 hrs by sulforhodamine B assay. Format: functional, cell-based.
The nature of series [10]: Octanol-water partition coefficient, log P of compound after 1 hr by UV-visible spectrophotometric analysis. Format: physicochemical.
Another series concerns HepG2. Kind of series: Cytotoxicity against human HepG2 cells assessed as reduction in cell survival after 72 hrs by sulforhodamine B assay. Format: functional, cell-based.
In a further series the test system is NHDF. As to the kind of experiment: Cytotoxicity against HDF assessed as reduction in cell survival after 72 hrs by sulforhodamine B assay. Format: cell-based, Homo sapiens.
The subject of the next series is KB. Kind of series: Cytotoxicity against human KB cells assessed as reduction in cell survival after 72 hrs by sulforhodamine B assay. Format: functional, cell-based.
The species entered for series [11] is Homo sapiens. The description is as §5.
Series [12] is filed under the species Homo sapiens. The description is as §2.
Series [13] is filed under the species Homo sapiens. The description is as §3.
For series [14], the species on record is Homo sapiens. The description is as §4.

`CO/C1=C\CC(=O)O[C@H](C)C/C=C/C=C/[C@H](O[C@H]2CC[C@H](N(C)C)[C@@H](C)O2)[C@H](C)C[C@@H]2C[C@H](OCc3cn([C@H]4O[C@@H](CO)[C@@H](O)[C@@H](O)[C@@H]4O)nn3)O[C@@H]12`: the MIC with Micrococcus luteus (ATCC 10240, 18 h) is 85.2 µM (≈ 64 µg/mL); in series [1] (ATCC 12228, 18 h), above 85.2 µM; in the series with Staphylococcus aureus [2] (isolate 2, 18 h), above 85.2 µM; in the series with Streptococcus pneumoniae (ATCC 49619, 18 h), 10.7 µM (≈ 8 µg/mL); in series [3] (ATCC 49134, 18 h), above 85.2 µM; in the series on Bacillus spizizenii (ATCC 6633, 18 h), 85.2 µM (≈ 64 µg/mL). Also, the minimum inhibitory concentration (MIC) with Staphylococcus aureus [4] (isolate 1, 18 h) is above 85.2 µM.
With `CO/C1=C\CC(=O)O[C@H](C)C/C=C/C=C/[C@H](O[C@H]2CC[C@H](N(C)C)[C@@H](C)O2)[C@H](C)C[C@@H]2C[C@H](OCc3cn(CC4CCOCC4)nn3)O[C@@H]12`, the outcome (in the series with Micrococcus luteus; in [1]; in the series with Staphylococcus aureus [2]; in the series with Streptococcus pneumoniae; in series [3]; in the series on Bacillus spizizenii) was inactive. For the same compound, the outcome in the series on Staphylococcus aureus [4] was inactive. Moreover, the solubility entry in series [5] (buffer) is listed as “Insoluble”.
`CO/C1=C\CC(=O)O[C@H](C)C/C=C/C=C/[C@H](O[C@H]2CC[C@H](N(C)C)[C@@H](C)O2)[C@H](C)C[C@@H]2C[C@H](OCc3cn([C@H]4O[C@@H](CO)[C@H](O)[C@@H](O)[C@@H]4O)nn3)O[C@@H]12`: the MIC was 85.2 µM (≈ 64 µg/mL) against Micrococcus luteus (ATCC 10240, 18 h); 85.2 µM (≈ 64 µg/mL) in [1] (ATCC 12228, 18 h); above 85.2 µM in the series with Staphylococcus aureus [2] (isolate 2, 18 h); 10.7 µM (≈ 8 µg/mL) with Streptococcus pneumoniae (ATCC 49619, 18 h); 85.2 µM (≈ 64 µg/mL) in series [3] (ATCC 49134, 18 h); 85.2 µM (≈ 64 µg/mL) against Bacillus spizizenii (ATCC 6633, 18 h). In the series with Staphylococcus aureus [4] (isolate 1, 18 h), this compound yielded an MIC above 85.2 µM.
For `CO/C1=C\CC(=O)O[C@H](C)C/C=C/C=C/[C@H](O[C@H]2CC[C@H](N(C)C)[C@@H](C)O2)[C@H](C)C[C@@H]2C[C@H](OCc3cn(Cc4ccccc4)nn3)O[C@@H]12`, the solubility entry in [5] (buffer) is recorded as “Insoluble”.
In the case of `Cc1cn([C@H]2C[C@H](N=[N+]=[N-])[C@@H](CO)O2)c(=O)[nH]c1=O` [ZIDOVUDINE], in the series with MCF7 (Homo sapiens, MCF7, 72 h), the concentration for half-maximal inhibition (IC50) came to 7.67 µM. The entries for the “Ratio IC50” value in series [6], in series [7] and in series [8] were 1.34, 1.88 and 1.48, respectively.
Turning to `CO/C1=C\CC(=O)O[C@H](C)C/C=C/C=C/[C@H](O[C@H]2CC[C@H](N(C)C)[C@@H](C)O2)[C@H](C)C[C@@H]2C[C@H](OCc3cn(C4CCCCC4)nn3)O[C@@H]12`, the solubility entry in series [5] (buffer) was “Insoluble”.
Consider `C#CCO[C@H]1C[C@H]2C[C@@H](C)[C@@H](O[C@H]3CC[C@H](N(C)C)[C@@H](C)O3)/C=C/C=C/C[C@@H](C)OC(=O)C/C=C(\OC)[C@@H]2O1`, for which the outcome (with Micrococcus luteus; in series [1]; in the series with Staphylococcus aureus [2]; in the series on Streptococcus pneumoniae; in series [3]; with Bacillus spizizenii) was inactive. In the series with Staphylococcus aureus [4], the outcome was inactive. In addition, the solubility entry in [5] (buffer) is “Insoluble”.
Consider `COC1=C\[C@@H](CC=O)C[C@@H](C)[C@@H](O[C@H]2CC[C@H](N(C)C)[C@@H](C)O2)/C=C/C=C/C[C@@H](C)OC(=O)\C=C\1`, for which the MIC against Micrococcus luteus (ATCC 10240, 18 h) came to 8.17 µM (≈ 4 µg/mL); in series [1] (ATCC 12228, 18 h) it was 16.3 µM (≈ 8 µg/mL); with Staphylococcus aureus [2] (isolate 2, 18 h), 32.7 µM (≈ 16 µg/mL); against Streptococcus pneumoniae (ATCC 49619, 18 h), 4.08 µM (≈ 2 µg/mL); in series [3] (ATCC 49134, 18 h), 16.3 µM (≈ 8 µg/mL); against Bacillus spizizenii (ATCC 6633, 18 h), 16.3 µM (≈ 8 µg/mL). The compound also registered a minimal inhibitory concentration (MIC) in the series on Staphylococcus aureus [4] (isolate 1, 18 h) of 32.7 µM (≈ 16 µg/mL). In addition, the “Ratio IC50” value stood at 1.03 in [9], 1.1 in series [6], 1.07 in [7] and 1.05 in series [8]. In addition, the IC50 with MCF7 (Homo sapiens, MCF7, 72 h) was 131 µM; with HeLa (Homo sapiens, HeLa, 72 h) it was 127 µM; with HepG2 (Homo sapiens, HepG2, 72 h), 135 µM; in the series on NHDF (Homo sapiens, NHDF, 72 h), 139 µM; in the series on KB (Homo sapiens, KB, 72 h), 133 µM. Further, the solubility in series [5] (water, read-out: solubility) is 700 µg/mL (≈ 1430 µM). Further, the logP at 1 h in [10] came out at 0.74.
On to `CO/C1=C\CC(=O)O[C@H](C)C/C=C/C=C/[C@H](O[C@H]2CC[C@H](N(C)C)[C@@H](C)O2)[C@H](C)C[C@@H]2C[C@H](OCc3cn(C4CCCCCC4)nn3)O[C@@H]12`, for which the solubility entry in series [5] (buffer) is recorded as “Insoluble”.
In the case of `CO/C1=C\CC(=O)O[C@H](C)C/C=C/C=C/[C@H](O[C@H]2CC[C@H](N(C)C)[C@@H](C)O2)[C@H](C)C[C@@H]2C[C@H](OCc3cn([C@H]4C[C@H](n5cc(C)c(=O)[nH]c5=O)O[C@@H]4CO)nn3)O[C@@H]12`, in series [5] (buffer), the solubility entry was “Insoluble”.
With `C=CCO[C@H]1C[C@H]2C[C@@H](C)[C@@H](O[C@H]3CC[C@H](N(C)C)[C@@H](C)O3)/C=C/C=C/C[C@@H](C)OC(=O)C/C=C(\OC)[C@@H]2O1`, the outcome (in the series with Micrococcus luteus; in [1]; with Streptococcus pneumoniae; with Bacillus spizizenii; in the series on Staphylococcus aureus [4]) was inactive. For the same compound, in series [5] (buffer), the solubility entry is listed as “Insoluble”.
Regarding SPIRAMYCIN [listing 1 of 2 here], the IC50 in the series with MCF7 (mcf7) amounted to 33.1 µM; with HeLa (hela), 34.4 µM; with HepG2 (hepg2), 30.5 µM; in the series with NHDF (nhdf) it was 31.1 µM; with KB (kb) it was 31.3 µM. In series [5] (buffer), this compound came in with a solubility of 4500 µg/mL. In [10] (1 h), this compound showed a logP of 0.58.
`O=c1[nH]cc(F)c(=O)[nH]1` [FLUOROURACIL]: in series [8], the “Ratio IC50” value stood at 1.45. For the same compound, the IC50 in the series with NHDF (Homo sapiens, NHDF, 72 h) was 7.02 µM.
For SPIRAMYCIN [listing 2 of 2 here], the MIC against Micrococcus luteus worked out at 0.3 µM; in series [1], 2.37 µM; in the series on Staphylococcus aureus [2], 4.74 µM; with Streptococcus pneumoniae, 0.3 µM; in series [3] it was 2.37 µM; against Bacillus spizizenii, 0.59 µM. Besides, inhibition of growth with Staphylococcus aureus [4] (MIC) required 9.49 µM. The Ratio IC50 in the series filed under Homo sapiens [11] came out at 1.02; in the series filed under Homo sapiens [12], 0.9; in the series listed under Homo sapiens [13] it was 0.94; in the series filed under Homo sapiens [14], 0.9.
On to `O=c1[nH]c(=O)n([C@H]2C[C@H](O)[C@@H](CO)O2)cc1F` [FLOXURIDINE], for which, in [8], the “Ratio IC50” value was determined as 1.5.
On to `CO/C1=C\CC(=O)O[C@H](C)C/C=C/C=C/[C@H](O[C@H]2CC[C@H](N(C)C)[C@@H](C)O2)[C@H](C)C[C@@H]2C[C@H](OCc3ccc(F)cc3)O[C@@H]12`, for which the outcome (in the series on Micrococcus luteus; in series [1]; in the series on Streptococcus pneumoniae; in the series with Bacillus spizizenii; in the series with Staphylococcus aureus [4]) was inactive. Besides, the solubility entry in series [5] (buffer) is given as “Insoluble”.
For `CO/C1=C\CC(=O)O[C@H](C)C/C=C/C=C/[C@H](O[C@H]2CC[C@H](N(C)C)[C@@H](C)O2)[C@H](C)C[C@@H]2C[C@H](OCc3cn(CC4CCCCC4)nn3)O[C@@H]12`, in series [5] (buffer), the solubility entry is recorded as “Insoluble”.
`Nc1ccn([C@@H]2O[C@H](CO)[C@@H](O)[C@@H]2O)c(=O)n1` [CYTARABINE]: the “Ratio IC50” value in [8] was 1.23.
